Measurements of several laboratories.
Compare with care: the assays were run in different laboratories.

SMILES | test | test system | conditions | measurement | value
O=C(OC(C(F)(F)F)C(F)(F)F)N1CCN(Cc2ccc(C(F)(F)F)cc2N2CCCC2)CC1 | HPLC | – | – | chromatographic logP | 7.4
N=c1c2c(-c3ccccc3)c(-c3ccccc3)n(Cc3ccccc3)c2ncn1[C@H]1CC[C@H](O)CC1 | – | female minipig, plasma | oral, 2.5 mg/kg, single dose | half-life | 98.4 h
Cc1cc(C)nc(Nc2ncc(C(=O)NCCc3c(C)[nH]c4ccccc34)cn2)c1 | metabolic stability | dog, liver microsomes | 1 µM | microsomal CLint | 72 µL/min/mg
CC[C@H]1CN2CC[C@H]1C[C@@H]2[C@@H](O)c1ccnc2ccc(OC)cc12 | – | water | – | logP | 3.43
O=C(NCCCCCn1ccc2ccc(F)cc21)Oc1cccnc1 | HPLC | – | – | chromatographic logP | 2.6
CN[C@H](CC(C)C)C(=O)N[C@H]1C(=O)N[C@@H](CC(N)=O)C(=O)N[C@H]2C(=O)NC3C(=O)N[C@H](C(=O)N[C@H](C(=O)NCCC[N+](C)(C)C)c4cc(O)cc(O)c4-c4cc3ccc4O)[C@H](O)c3ccc(c(Cl)c3)Oc3cc2cc(c3OC2OC(CO)C(O)[C@H](O)[C@@H]2O[C@H]2CC(C)(NCc3ccc(-c4ccc(Cl)cc4)cc3)[C@H](O)[C@H](C)O2)Oc2ccc(cc2Cl)[C@H]1O (some centres unmarked) | – | mouse, plasma | intravenous, 10 mg/kg | half-life | 7 h
C[C@]12CC[C@H](n3ccnc3)CC1=CC[C@@H]1[C@@H]2CC[C@]2(C)C(n3cnc4ccccc43)=CC[C@@H]12.Cl | – | male CD-1 mouse, plasma | intravenous, 1 mg/kg | half-life | 17.1 h
Cc1ccccc1C(=O)NN=Cc1ccc(O)c(Br)c1 | – | mouse, plasma | intravenous, 1.6 mg/kg | half-life | 1.24 h
C[C@]12CC[C@H](O)CC1=CC[C@@H]1[C@@H]2CC[C@]2(C)C(n3cnc4ccccc43)=CC[C@@H]12.Cl | – | mouse, plasma | oral, 10 mg/kg | half-life | 5.16 h
O=C(O)c1ccc(OC(=O)N2CCC(CCn3ccc4ccc(F)cc43)CC2)cc1 | HPLC | – | – | chromatographic logP | 3.6
Nc1nc(-c2ccccc2)nc2[nH]nc(Nc3ccc(C(F)(F)F)cc3)c12 | – | mouse, plasma | oral, 100 mg/kg, 6 h | concentration | 0.802 µg/mL
C=C[C@H]1C[N@@]2CC[C@H]1C[C@@H]2[C@@H](O)c1ccnc2ccccc12 | – | water | – | logP | 2.82
CCCCCCCC/C=C\CCCCCCCC(=O)OC[C@](C)(O)C[C@@H]1NC(=O)[C@@H]2Cc3c([nH]c4ccccc34)SC[C@H](NC(=O)[C@@H]([C@H](C)O)NC(=O)[C@H](C)NC1=O)C(=O)N1C[C@@H](O)C[C@H]1C(=O)N[C@@H](C)C(=O)N2 | – | – | – | logP | 1.7
O=C(NCCCCCn1ccc2ccc(F)cc21)Oc1cccc2[nH]ccc12 | HPLC | – | – | chromatographic logP | 3.5
NCC(=O)Nc1ccc(-n2nc(C(F)(F)F)cc2-c2ccc3c(ccc4ccccc43)c2)cc1 | – | mouse, plasma | oral, 80 mg/kg, single dose | half-life | 22 h
N#Cc1ccccc1OC(=O)NCCCCCn1ccc2ccc(F)cc21 | HPLC | – | – | chromatographic logP | 3.9
N[C@@H](Cc1ccccc1)C(=O)N1C/C(=C\c2ccc(Cl)c(Cl)c2)C(=O)/C(=C/c2ccc(Cl)c(Cl)c2)C1 | – | mouse, plasma | oral, 20 mg/kg | half-life | 2.6 h
